Results published in ChEMBL document CHEMBL4368875, “Towards identifying potent new hits for glioblastoma” (Medchemcomm, 2018).

Columns and labels:
U-251 = assay: Antiproliferative activity against human U251MG cells after 72 hrs by sulforhodamine B assay; type: functional, cell-based; conditions: U-251, 72 h
How it was run: (§1)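 Established GBM lines grown under conditions similar to the short-term cultures (Hams F10, 10% foetal calf serum, 37 °C, no CO₂). Seeded at 3000 cells per well and grown 48 h to exponential phase. Exposed 72 h to serial dilutions from DMSO stocks. Fixed in 10% TCA, stained with 0.4% SRB in 1% acetic acid, dye dissolved in 10mM Tris, absorbance 560nm. EC50 by non-linear variable-slope fit.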

[1] = Antiproliferative activity against human IN1760 cells after 72 hrs by sulforhodamine B assay; type: functional, cell-based; conditions: IN1760, 72 h
How it was run: (§2)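 Short-term cultures derived from about 10mg of adult GBM biopsy tissue, used at passages 10 to 14. Grown in Hams F10 with 10% foetal calf serum at 37 °C without CO₂. Seeded at 3000 cells per well, then grown 48 h to exponential phase. Treated 72 h with serial dilutions from DMSO stocks. SRB read-out at 560nm. EC50 from a variable-slope sigmoidal dose-response fit.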

[2] = Antiproliferative activity against human IN1528 cells after 72 hrs by sulforhodamine B assay; type: functional, cell-based; conditions: IN1528, 72 h; how it was run: as §2
U-87 MG = assay: Antiproliferative activity against human U87MG cells after 72 hrs by sulforhodamine B assay; type: functional, cell-based, U-87MG ATCC; how it was run: as §1
[3] = Antiproliferative activity against human IN1472 cells after 72 hrs by sulforhodamine B assay; type: functional, cell-based; conditions: IN1472, 72 h; how it was run: as §2
[4] = Solubility of the compound in DMSO at >1250 uM; type: physicochemical

Structure (SMILES)	EC50 (U-251)	EC50 [1]	EC50 [2]	EC50 (U-87 MG)	EC50 [3]	solubility [4]
Cc1c(O)ccc(O)c1C	17 µM					
O=C1c2ccccc2C(=O)N1c1ccccc1O	916 µM	1080 µM	744 µM			
Cc1ccc(O)c(-c2cc3ccccc3[nH]2)c1	21 µM	32 µM	29 µM			
Oc1ccccc1-c1nc2ccccc2o1	2260 µM	> 2500 µM		52 µM		
Oc1ccccc1-c1nc2ccccc2s1	> 1250 µM	> 1250 µM	> 1250 µM	> 1250 µM	> 1250 µM	Insoluble
Oc1ccccc1-c1nc2ccccc2[nH]1	23 µM	36 µM	25 µM			
Oc1ccccc1-c1c[nH]c2ccccc12	95 µM	231 µM	120 µM			
Oc1ccccc1OCc1ccccc1	304 µM	371 µM	193 µM			
Oc1ccccc1-c1ccc2ccccc2c1	92 µM	> 1000 µM	104 µM	48 µM		
CCCCCCC(=O)Oc1ccccc1-c1cc2ccccc2[nH]1	38 µM		29 µM			
CC(=O)Oc1ccccc1-c1cc2ccccc2[nH]1	31 µM		80 µM			
Nc1ccccc1-c1cc2ccccc2[nH]1	328 µM		153 µM	257 µM	155 µM	
O=C(Oc1ccccc1-c1cc2ccccc2[nH]1)c1ccccc1	39 µM		38 µM			
Oc1ccc(-c2ccccc2)cc1	102 µM	81 µM	85 µM			
Oc1ccccc1-c1cc2ccccc2[nH]1 [2-(2'-HYDROXYPHENYL)-1H-INDOLE]	130 µM	185 µM	99 µM	126 µM	> 625 µM	
COc1ccccc1-c1cc2ccccc2[nH]1 [2-(2'-METHOXYPHENYL)-1H-INDOLE]				> 625 µM		
c1ccc(-c2cc3ccccc3[nH]2)cc1 [2-PHENYL-1H-INDOLE]	> 625 µM	> 625 µM	> 625 µM	> 625 µM	> 625 µM	
Oc1ccccc1-c1ccccc1 [2-PHENYLPHENOL]	372 µM	236 µM	361 µM			
CC(=O)Oc1ccccc1C(=O)O [ASPIRIN]	1340 µM	> 4000 µM	787 µM	723 µM	1410 µM	
COc1ccccc1O [GUAIACOL]	1140 µM	> 4000 µM	813 µM	492 µM	2020 µM	
Oc1ccc(O)cc1 [HYDROQUINONE]	57 µM					
c1ccc2[nH]ccc2c1 [INDOLE]	> 625 µM	> 625 µM	> 625 µM	> 625 µM	> 625 µM	
O=[N+]([O-])c1ccccc1O [NITROPHENOLATE]	1250 µM	> 4000 µM	890 µM	888 µM		
Cc1ccccc1O [ORTHOCRESOL]	1560 µM	> 4000 µM	744 µM	664 µM	1440 µM	
Oc1ccccc1 [PHENOL]	1230 µM	> 4000 µM	747 µM	834 µM	1730 µM	
NC(=O)c1ccccc1O [SALICYLAMIDE]	1200 µM	> 4000 µM	793 µM	760 µM	1390 µM	
